UBC13 inh – inhibitors of human UBC13 polyubiquitin chain formation. P61088. TR-FRET. inhibition, % at 20 µM. hit rate 0.47% among 330,000. AID 485273; in the data active means inhibition above about 45%, passing the limit was not always enough
Target sequence (P61088 whole entry, looked up): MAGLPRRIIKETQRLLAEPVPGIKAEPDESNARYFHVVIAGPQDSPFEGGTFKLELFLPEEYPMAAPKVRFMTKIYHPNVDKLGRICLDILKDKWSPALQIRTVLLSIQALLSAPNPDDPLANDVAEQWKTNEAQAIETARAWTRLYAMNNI
Apaf1 inhib – human Apaf-1 inhibition; O14727; reconstituted apoptosome caspase-3 activity, DEVD-Rh110 fluorescence; inhibition, % at 20 µM; hit rate 0.71% among 330,000; active means inhibition of at least 40% at 20 µM
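Material: reconstituted apoptosome with Apaf-1, cytochrome c, caspase-9, procaspase-3, dATP; medium: pH 7.5 Hepes buffer with CHAPS, BSA, DTT; also added: cytochrome c and DEVD-Rh110 substrate; timing: 30 min plus 50 min, RT; signal: Rh110 fluorescence intensity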
FID counter – counter-screen for HCV NS3 helicase inhibitors: DNA intercalator displacement; DNA fluorescent intercalator displacement, fluorescence; inhibition, % at 7.9 µM; hit rate 0.17% among 290,000; AID 1845; in the data active means inhibition above about 37%;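 further: higher means more ethidium bromide displaced from hairpin DNA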
ANO1 activ – activators or potentiators of mouse TMEM16A chloride channel; Q8BHY3; hit rate 0.3% among 340,000; HEK293 TMEM16A/YFP-H148Q/I152L, iodide quench fluorescence; active compounds read low; B-score at 10 µM;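 active means fluorescence-ratio B-score plate-corrected deviation score at least 3 library SD below zero, with starting fluorescence score within 5 deviations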;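 further: channel opened by trigger with iodide after compound preincubation; score built on the fluorescence ratio of max minus min over baseline; more negative score means more quench and so TMEM16A activation or potentiation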
TMEM16A inh – blocks the mouse calcium-activated chloride channel TMEM16A; Q8BHY3; HEK293 TMEM16A/YFP iodide influx fluorescence, ionomycin; AID 588511; normalized B-score (activity score, 25-100; higher = stronger inhibition) at 10 µM; hit rate 1.2% among 310,000;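 active means ratio plate-corrected score three or more library SD toward inhibition, starting fluorescence score within five deviations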;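 further: score derived from kinetic fluorescence span divided by baseline fluorescence per well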
Numbers stand for hits; i = inactive; nt = not tested or not shown. In the library only some 2.4% were active in any assay of this set; here they are far more common.

SMILES | UBC13 inh | Apaf1 inhib | FID counter | ANO1 activ | TMEM16A inh
O=C(c1ccc2c(c1)OCO2)[C@@H]1[C@@H]2C(=O)N(C3CCCCC3)C(=O)[C@@H]2C2c3ccccc3C=CN21 (some centres not stated) | nt | nt | i | i | nt
COc1ccc(CCNC(=O)C(=O)NCC2OCCN2S(=O)(=O)c2cccs2)cc1 (configuration not stated) | i | i | i | i | i
COC(=O)c1ccc(CC(=O)c2nc3ccccc3s2)cc1 | i | i | i | i | i
C/C(=C\C(=O)c1ccc(Br)cc1)NCc1ccc2c(c1)OCO2 | i | i | i | i | 100
C1=CC2c3ccccc3NC(c3ccncc3)C2C1 (configuration not stated) | i | 49.4 | i | i | i
CCOC(=O)c1cc2c(C)n(-c3ccc(C)cc3)c(C)c2ccc1=O | i | i | i | i | 100
Cc1ccc(NC(=S)N2CC(C)OC(C)C2)cc1C (configuration not stated) | i | i | i | i | i
CCC(C)NCCOc1ccc(C(C)(C)c2ccccc2)cc1 (configuration not stated) | i | i | 39 | i | i
COc1ccccc1C(=O)NNC(=S)NC(=O)c1cc(OC)c(OC)c(OC)c1 | i | i | i | i | i
O=C(CN1C(=O)/C(=C\c2cccc(Cl)c2)Sc2ccccc21)NCCCN1CCOCC1 | i | i | 43 | i | i
O=Cc1[nH]c2ccccc2c1N(C(=O)CCl)c1ccc([N+](=O)[O-])cc1 | i | i | i | i | 25
CCN1C(=O)/C(=C2\SC(=S)N(NC(=O)c3ccccc3O)C2=O)c2ccccc21 | i | i | i | i | 100
COc1ccc(OC)c(CCNC(=O)Cn2sc3nc(C)cc(C)c3c2=O)c1 | i | i | i | nt | 25
CCCCCOc1ccc(Br)cc1CSC(=N)N | nt | nt | i | -7.73 | nt
CCOc1ccc(N(CC(=O)Nc2cc(OC)cc(OC)c2)S(=O)(=O)c2c(C)[nH]c(=O)[nH]c2=O)cc1 | i | i | i | i | i
O=S(=O)(/N=C(/Nc1ccccc1F)c1ccccc1)c1ccccc1 | i | i | i | i | i
CN(CC(=O)Nc1ccccc1N1CCOCC1)S(=O)(=O)c1ccc(F)cc1 | i | i | i | i | 25
Cc1cc(C)c(C)c(OCCNCc2ccccc2)c1 | i | i | i | i | i
CCc1c(O)nc(SC2CC(=O)N(c3ccccc3)C2=O)[nH]c1=O (configuration not stated) | i | i | i | -29 | i
Cc1ccc(-n2nc3c(N4CCC(C(=O)NCCc5ccccc5C)CC4)nnc(C)c3c2C)cc1 | i | i | 37 | i | i
COC(=O)c1sc(S(=O)(=O)Nc2c(C)nn(C)c2C)c(C(=O)OC)c1C | i | i | nt | i | nt
CS(=O)(=O)CC(=O)Nc1ccc2nc3n(c(=O)c2c1)CCCCC3 | i | i | i | i | i
O=C(CSc1ncccn1)N/N=C/c1ccc2c(c1)OCO2 | i | i | i | i | i
Cc1nc2c(C(=O)NCCC(C)C)c[nH]n2c(=O)c1Cc1ccccc1F | i | i | i | i | 100
COc1cc(C(=O)NS(=O)(=O)c2ccccc2C)ccc1Cc1cn(C)c2ccc(NC(=O)OC3CCCC3)cc12 | i | i | i | nt | 100
SMILES | UBC13 inh | Apaf1 inhib | FID counter | ANO1 activ | TMEM16A inh
Cc1sc2ncnc(N3CCC(C(=O)NNC(=O)COc4ccc(Br)cc4)CC3)c2c1C | i | i | nt | i | 100
CCN(CC)S(=O)(=O)c1cccc(NC2=NCC(C)S2)c1 (configuration not stated) | i | i | i | i | i
N#CC(C#N)=C(Nc1ccc(F)cc1)SCc1cccc(Br)c1 | nt | nt | i | i | 100
Cc1cccc(OCC(=O)N/N=C\c2cc3c(cc2[N+](=O)[O-])OCO3)c1C | i | i | i | i | 25
COC(=O)c1cccc(COC(=O)c2ccc(CS(=O)(=O)c3ccc(C)cc3)cc2)c1 | i | i | i | i | i
Oc1cccc2cnccc12 | i | i | i | i | i
COC(=O)c1ccc(/C(O)=C(\C#N)c2nc3ccccc3s2)cc1 | i | i | i | i | 25
Cc1cc(NC(=O)CCC(=O)N(Cc2ccco2)C2(C(=O)NC3CCCCC3)CCCC(C)C2)no1 (configuration not stated) | i | i | i | i | i
C=CCNC(=O)CN1c2cccc3cccc(c23)S1(=O)=O | i | i | i | -6.62 | i
O=C(NCCCl)Nc1ccccc1NS(=O)(=O)c1cccs1 | i | i | nt | i | nt
Cc1cccc(C)c1NC(=O)CNC(=O)C1CCCN(C(=O)c2ccc(Cl)cc2)C1 (configuration not stated) | i | i | nt | i | nt
Cc1ccc(CN2C(=O)c3ccccc3Sc3ccc(C(=O)NCCCN4CCOCC4)cc32)cc1 | i | i | 37 | i | i
COC(=O)c1sc(NC(=S)NNC(=O)c2c(Br)c(C)nn2C)c(C(=O)OC)c1C | i | i | i | i | 100
Cc1ccc2sc(N(CCCN(C)C)C(=O)CCS(=O)(=O)c3ccccc3)nc2c1C | i | i | 41 | i | i
NC(=S)NNc1cccc2cccnc12 | i | 76 | i | i | i
Cc1cc(C)c2c(c1)-c1c(ssc1=S)C(C)(C)N2C(=O)CN1C(=O)c2ccccc2C1=O | i | i | i | -13 | i
CC(C)(C)[C@H]1COC(=O)[C@@H](Cc2ccc(F)cc2)CC/C=C/C[C@@H](CC(=O)N[C@H](CO)Cc2ccccc2)C(=O)N1 | i | i | nt | i | nt
CN(C)CCCN1C(=O)c2cccc3c([N+](=O)[O-])ccc(c23)C1=O | nt | nt | 41 | i | i
COc1ccc(OCC(=O)NC(=S)Nc2ccc3c4c(cccc24)CC3)cc1 | i | i | i | i | i
CCOC(=O)N1CCN(C(=O)CNS(=O)(=O)c2cccs2)CC1 | i | i | i | i | i
Cc1cc2oc(=O)c(CC(=O)NCCCN(C)C)c(C)c2c2occ(C(C)(C)C)c12 | i | i | 37.0 | nt | i
COc1ccc(CCC(=O)OCC(=O)Nc2c(C)n(C)n(-c3ccccc3)c2=O)cc1 | i | i | nt | i | nt
CCOC(=O)N1CCN(C(=O)COc2cc(=O)n(C)c3ccccc23)CC1 | i | i | i | i | 25
CC(C)(C)NC(=O)CN1CCC(O)(c2ccc3c(c2)OCO3)CC1 | i | i | i | -13 | i
Cc1cn(-c2cc(NC(=O)c3ccc(C)c(NC(=O)c4cccc(-c5cn[nH]c(=O)c5)c4)c3)cc(C(F)(F)F)c2)cn1 | i | i | i | i | i
SMILES | UBC13 inh | Apaf1 inhib | FID counter | ANO1 activ | TMEM16A inh
C#CCOCCOCCOCCNc1nc(N2CCN(C(=O)[C@H](CCCCN)n3cc(C(N)CO)nn3)CC2)nc(N2CCN(C(=O)[C@H](CCCCN)n3cc(C(N)COC(=O)C(F)(F)F)nn3)CC2)n1 (some centres not stated) | 76.1 | i | nt | nt | i
Cc1cc(C)c(C#N)c(SCSCc2ccccc2)n1 | i | i | i | i | i
CSc1ccccc1NC(=O)c1cc(S(=O)(=O)N(C)C)ccc1N1CCCC1 | i | 51.6 | i | i | i
Cc1cccc(-c2noc(CCCC(=O)NC3CCCCC3)n2)c1 | i | i | i | i | i
CCCN(CC(=O)Nc1ccccc1C)C(=O)C1CC(=O)N(c2ccccc2OCC)C1 (configuration not stated) | nt | nt | nt | i | nt
COC(=O)c1cccc(NC(=S)Nc2ccc(Cl)c(Cl)c2)c1 | i | i | i | i | 100
CCCN1CCN(CCCNC(=O)Cn2cc3c(n2)CCCC3)CC1 | i | i | i | i | i
NS(=O)(=O)c1ccc(CCNC(=O)Nc2ccc(Cl)c(Cl)c2)cc1 | i | i | i | i | i
